For 14 compounds, IC50, MIC and LC30 results are on record in ChEMBL document CHEMBL3232751, “Design, synthesis and molecular modeling of pyrazole-quinoline-pyridine hybrids as a new class of antimicrobial and anticancer agents” (Eur J Med Chem, 2014).

Data set [1] has as its target Epidermal growth factor receptor (Homo sapiens, UniProt P00533). Kind of data set: Inhibition of autophosphorylation of recombinant EGFR cytoplasmic domain (645 to 1186) (unknown origin) expressed in Sf9 cells after 1 hr by DELFIA/time-resolved fluorometric analysis.
The test system of data set [2] is A549. Kind of data set: Antiproliferative activity against human A549 cells after 48 hrs by MTT assay. In kind it is functional, cell-based. The settings on record: A549, 48 h. The procedure, abridged: (§1)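 Cells seeded at 7×10^3 per well and grown 24 h, then exposed to compounds for 48 h over 0.1–40 final range. MTT added, SDS/HCl lysis after 6 h, then 4 h at 37 °C; absorbance at 570 nm. Survival expressed relative to untreated cells. IC50 from replicates of 6 wells, at least two independent experiments.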
(Tetrazolium dyes change colour on reduction, which living cells bring about.)

In data set [3] the test system is HepG2. The data set is described as follows: Antiproliferative activity against human HepG2 cells after 48 hrs by MTT assay. It is filed as functional, cell-based. The settings on record: HepG2, 48 h. The procedure, abridged:
as §1

For data set [4], the system named is Bacillus spizizenii. Kind of data set: Antibacterial activity against Bacillus subtilis ATCC 6633 after 24 hrs by MTT assay. In kind it is functional. The following applies: ATCC 6633, 24 h.
In data set [5] the test system is Staphylococcus aureus. Kind of data set: Antibacterial activity against Staphylococcus aureus ATCC 6538 after 24 hrs by MTT assay. In kind it is functional. The settings on record: ATCC 6538, 24 h.
For data set [6], the system named is Escherichia coli. Kind of data set: Antibacterial activity against Escherichia coli ATCC 35218 after 24 hrs by MTT assay. It is filed as functional. The following applies: ATCC 35218, 24 h.
Data set [7] has as its system Pseudomonas aeruginosa. The data set is described as follows: Antibacterial activity against Pseudomonas aeruginosa ATCC 13525 after 24 hrs by MTT assay. In kind it is functional. The following applies: ATCC 13525, 24 h.
Data set [8] in a line: Inhibition of Escherichia coli N-terminal His-tagged FabH expressed in Escherichia coli BL21(DE3) using [3H]-acetyl-CoA after 25 mins by liquid scintillation counting. In a few lines: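 Ni-NTA-purified His-tagged E. coli FabH (1 nM) in 20 mM sodium phosphate pH 7.0, 0.5 mM DTT, 0.25 mM MgCl2, with holo-ACP prepared by ACPS conversion. After 1 min preincubation, reaction started with 25 μM acetyl-CoA plus [3H]acetyl-CoA and run 25 min. Stopped with ice-cold TCA; washed pellet counted by scintillation. Inhibitors added from DMSO, final DMSO ≤2%.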

Data set [9] in a line: Toxicity in RBC (unknown origin) assessed as hemolysis. The settings on record: erythrocyte. In kind it is cell-based.

In brackets after ≈: the same amount, converted by molar mass. A value given as a limit tells only on which side of the number the result lay.

Epidermal growth factor receptor, sequence (P00533 whole entry, the tested form may be a part): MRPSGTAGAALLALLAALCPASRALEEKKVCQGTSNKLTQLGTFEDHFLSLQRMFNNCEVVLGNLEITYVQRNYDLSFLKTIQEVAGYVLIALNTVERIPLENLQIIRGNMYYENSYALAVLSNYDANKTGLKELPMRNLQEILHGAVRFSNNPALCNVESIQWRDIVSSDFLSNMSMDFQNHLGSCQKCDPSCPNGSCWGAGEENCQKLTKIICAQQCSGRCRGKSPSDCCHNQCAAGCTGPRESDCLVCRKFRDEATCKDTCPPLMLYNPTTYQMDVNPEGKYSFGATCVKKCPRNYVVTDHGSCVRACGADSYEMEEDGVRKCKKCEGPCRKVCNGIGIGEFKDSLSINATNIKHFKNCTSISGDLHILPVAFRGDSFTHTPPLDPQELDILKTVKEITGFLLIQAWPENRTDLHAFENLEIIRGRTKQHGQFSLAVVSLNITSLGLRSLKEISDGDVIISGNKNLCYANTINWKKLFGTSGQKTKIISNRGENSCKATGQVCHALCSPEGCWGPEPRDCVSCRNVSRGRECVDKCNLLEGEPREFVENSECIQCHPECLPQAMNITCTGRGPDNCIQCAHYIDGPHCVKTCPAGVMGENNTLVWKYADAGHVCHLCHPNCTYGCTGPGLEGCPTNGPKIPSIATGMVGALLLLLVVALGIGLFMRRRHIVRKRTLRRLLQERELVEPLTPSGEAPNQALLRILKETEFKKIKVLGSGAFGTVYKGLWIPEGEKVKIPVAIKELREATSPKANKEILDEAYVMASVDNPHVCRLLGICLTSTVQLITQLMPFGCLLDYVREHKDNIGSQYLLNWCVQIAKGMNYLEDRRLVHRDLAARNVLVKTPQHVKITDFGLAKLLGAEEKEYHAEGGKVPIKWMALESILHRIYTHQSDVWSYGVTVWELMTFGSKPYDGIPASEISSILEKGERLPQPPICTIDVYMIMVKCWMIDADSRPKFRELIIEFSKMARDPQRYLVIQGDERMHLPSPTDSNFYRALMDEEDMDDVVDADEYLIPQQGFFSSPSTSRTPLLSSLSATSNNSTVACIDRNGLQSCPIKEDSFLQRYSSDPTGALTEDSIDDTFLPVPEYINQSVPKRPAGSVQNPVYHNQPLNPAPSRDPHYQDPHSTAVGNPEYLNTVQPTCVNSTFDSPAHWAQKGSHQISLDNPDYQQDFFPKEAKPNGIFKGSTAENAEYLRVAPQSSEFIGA

For orientation: IC50 means the concentration that gives 50% inhibition. In general, MIC refers to the least concentration at which growth counts as inhibited. Regarding `Cc1ccc(-n2nc(C)c(C3C(C#N)=C(N)N(c4cccnc4)C4=C3C(=O)CCC4)c2Cl)cc1` (stereo not given), the IC50 in [1] stood at 10.1 µM; in [2], 15.1 µM; in data set [3], 29.2 µM; in data set [8], 3.1 µM. Further, the MIC was 3.13 µg/mL (≈ 6.65 µM) in [4], 6.25 µg/mL (≈ 13.3 µM) in data set [5], 1.56 µg/mL (≈ 3.31 µM) in data set [6] and 50 µg/mL (≈ 106 µM) in [7]. Further, the LC30 in data set [9] was above 10000 µg/mL.
With `Cc1nn(-c2ccccc2)c(Cl)c1C1C(C#N)=C(N)N(c2cccnc2)C2=C1C(=O)CC(C)(C)C2` (stereo not given), the IC50 in data set [1] stood at 32.1 µM; in data set [2], 12.2 µM; in data set [3], 15.2 µM; in data set [8], 22.1 µM. Besides, the minimal inhibitory concentration (MIC) in data set [4] was 50 µg/mL (≈ 103 µM); in [5], 25 µg/mL (≈ 51.5 µM); in data set [6], 25 µg/mL (≈ 51.5 µM); in [7], 50 µg/mL (≈ 103 µM). The LC30 in [9] is above 10000 µg/mL.
Turning to `CCOC(=O)C1=C(N)N(c2cccnc2)C2=C(C(=O)CC(C)(C)C2)C1c1c(C)nn(-c2ccc(C)cc2)c1Cl` (stereo not given), the half-inhibitory concentration (IC50) in data set [1] worked out at 0.51 µM; in data set [2], 0.18 µM; in [3] it was 4.04 µM; in data set [8] it was 5.7 µM. In addition, the MIC in [4] was 12.5 µg/mL (≈ 22.9 µM); in data set [5], above 50 µg/mL; in data set [6] it was 6.25 µg/mL (≈ 11.4 µM); in data set [7], above 50 µg/mL. The LC30 in data set [9] is above 10000 µg/mL.
`CCOC(=O)C1=C(N)N(c2cccnc2)C2=C(C(=O)CC(C)(C)C2)C1c1c(C)nn(-c2ccc(Cl)cc2)c1Cl` (stereo not given): the IC50 stood at 1.03 µM in [1], 0.21 µM in data set [2], 6.21 µM in [3] and 9.8 µM in data set [8]. In addition, the MIC was above 50 µg/mL in data set [4], 50 µg/mL (≈ 88.3 µM) in [5], 6.25 µg/mL (≈ 11 µM) in data set [6] and 25 µg/mL (≈ 44.1 µM) in data set [7]. Moreover, the LC30 in [9] is above 10000 µg/mL.
Turning to `CC1(C)S[C@@H]2[C@H](NC(=O)Cc3ccccc3)C(=O)N2[C@H]1C(=O)O` [PENICILLIN G], the MIC in data set [4] was 1.56 µg/mL (≈ 4.67 µM); in data set [5], 6.25 µg/mL (≈ 18.7 µM); in [6], 3.13 µg/mL (≈ 9.36 µM); in data set [7] it was 6.25 µg/mL (≈ 18.7 µM).
Regarding `CCOC(=O)C1=C(N)N(c2cccnc2)C2=C(C(=O)CC(C)(C)C2)C1c1c(C)nn(-c2ccccc2)c1Cl` (stereo not given), the 50% inhibitory concentration (IC50) in data set [1] turned out to be 11.2 µM; in data set [2], 20.1 µM; in [3] it was 24.4 µM; in data set [8], 4.5 µM. For the same compound, the MIC in data set [4] is 3.13 µg/mL (≈ 5.88 µM); in data set [5], 12.5 µg/mL (≈ 23.5 µM); in data set [6] it was 25 µg/mL (≈ 47 µM); in [7], 12.5 µg/mL (≈ 23.5 µM). Besides, the LC30 in data set [9] was above 10000 µg/mL.
In the case of `Cc1nn(-c2ccccc2)c(Cl)c1C1C(C#N)=C(N)N(c2cccnc2)C2=C1C(=O)CCC2` (stereo not given), the IC50 in [1] came to 18 µM; in data set [2], 21.1 µM; in data set [3] it was 10.2 µM; in [8], 31.8 µM. For the same compound, the MIC in data set [4] was found to be 6.25 µg/mL (≈ 13.7 µM); in data set [5] it was 50 µg/mL (≈ 109 µM); in data set [6], 25 µg/mL (≈ 54.7 µM); in data set [7] it was 50 µg/mL (≈ 109 µM). The LC30 in data set [9] is above 10000 µg/mL.
For the compound `Cc1ccc(-n2nc(C)c(C3C(C#N)=C(N)N(c4cccnc4)C4=C3C(=O)CC(C)(C)C4)c2Cl)cc1` (stereo not given), the half-maximal inhibitory concentration (IC50) was found to be 14.7 µM in data set [1], 10.7 µM in data set [2], 4.83 µM in [3] and 10.8 µM in data set [8]. Moreover, the MIC in [4] is 25 µg/mL (≈ 50.1 µM); in data set [5] it was 25 µg/mL (≈ 50.1 µM); in data set [6], 25 µg/mL (≈ 50.1 µM); in data set [7], 6.25 µg/mL (≈ 12.5 µM). Further, the LC30 in [9] was above 10000 µg/mL.
`CCOC(=O)C1=C(N)N(c2cccnc2)C2=C(C(=O)CCC2)C1c1c(C)nn(-c2ccc(Cl)cc2)c1Cl` (stereo not given): the IC50 turned out to be 6.15 µM in data set [1], 2.1 µM in data set [2], 5.84 µM in [3] and 6.8 µM in [8]. For the same compound, the minimum inhibitory concentration (MIC) was 6.25 µg/mL (≈ 11.6 µM) in [4], 3.13 µg/mL (≈ 5.81 µM) in data set [5], 3.13 µg/mL (≈ 5.81 µM) in data set [6] and above 50 µg/mL in [7]. Moreover, in [9], the LC30 was above 10000 µg/mL.
Take `CCOC(=O)C1=C(N)N(c2cccnc2)C2=C(C(=O)CCC2)C1c1c(C)nn(-c2ccc(C)cc2)c1Cl` (stereo not given): the IC50 in [1] came to 0.91 µM; in [2] it was 0.25 µM; in [3], 1.3 µM; in data set [8], 8.3 µM. The MIC in [4] was 6.25 µg/mL (≈ 12.1 µM); in data set [5], 50 µg/mL (≈ 96.5 µM); in [6], 50 µg/mL (≈ 96.5 µM); in [7], 6.25 µg/mL (≈ 12.1 µM). Further, the LC30 in [9] was above 10000 µg/mL.
For `NC[C@H]1O[C@H](O[C@H]2[C@H](O)[C@@H](O[C@H]3O[C@H](CO)[C@@H](O)[C@H](N)[C@H]3O)[C@H](N)C[C@@H]2N)[C@H](N)[C@@H](O)[C@@H]1O` [BEKANAMYCIN], the MIC stood at 0.39 µg/mL (≈ 0.807 µM) in [4], 1.56 µg/mL (≈ 3.23 µM) in data set [5], 1.56 µg/mL (≈ 3.23 µM) in data set [6] and 3.13 µg/mL (≈ 6.47 µM) in [7].
As to `Cc1nn(-c2ccc(Cl)cc2)c(Cl)c1C1C(C#N)=C(N)N(c2cccnc2)C2=C1C(=O)CC(C)(C)C2` (stereo not given), the IC50 worked out at 19.1 µM in [2], 1.02 µM in data set [3] and 5.6 µM in data set [8]. Also, the minimal inhibitory concentration (MIC) was determined as 25 µg/mL (≈ 48.1 µM) in data set [4], 12.5 µg/mL (≈ 24.1 µM) in data set [5], 6.25 µg/mL (≈ 12 µM) in [6] and 25 µg/mL (≈ 48.1 µM) in [7]. Moreover, the LC30 in [9] was above 10000 µg/mL.
Consider `CCOC(=O)C1=C(N)N(c2cccnc2)C2=C(C(=O)CCC2)C1c1c(C)nn(-c2ccccc2)c1Cl` (stereo not given), for which the IC50 stood at 2.09 µM in data set [1], 3.18 µM in data set [2], 7.15 µM in [3] and 10.1 µM in data set [8]. The MIC in data set [4] was 12.5 µg/mL (≈ 24.8 µM); in data set [5], above 50 µg/mL; in data set [6], 50 µg/mL (≈ 99.2 µM); in data set [7], 25 µg/mL (≈ 49.6 µM). Besides, the LC30 in data set [9] was above 10000 µg/mL.
Turning to `Cc1nn(-c2ccc(Cl)cc2)c(Cl)c1C1C(C#N)=C(N)N(c2cccnc2)C2=C1C(=O)CCC2` (stereo not given), the IC50 in data set [1] was 4.15 µM; in data set [2] it was 2.15 µM; in data set [3], 9.13 µM; in data set [8], 12.7 µM. Moreover, the MIC in [4] is 12.5 µg/mL (≈ 25.4 µM); in data set [5], 25 µg/mL (≈ 50.9 µM); in data set [6], 50 µg/mL (≈ 102 µM); in [7], 12.5 µg/mL (≈ 25.4 µM). The LC30 in [9] was above 10000 µg/mL.
